Source: ChEMBL document CHEMBL1137451, “Synthesis and evaluation of antifungal properties of a series of the novel 2-amino-5-oxo-4-phenyl-5,6,7,8-tetrahydroquinoline-3-carbonitrile and its analogues” (Bioorg Med Chem, 2007)
Calls of active or inactive are those of the source. No cut-off for these calls is given here.

Assays:
Fusarium oxysporum [1] = assay: Antifungal activity against Fusarium oxysporum 1 at 40 ug/disc after 24 hrs by disc diffusion method; format: functional; conditions: for zone of inhibition at 40 µg/disc: read-out: IZ
Summary of the method: (§1)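 Yeast suspensions (C. albicans strains 1, 2) and mycelial suspensions (F. oxysporum strains 1, 2; Mucor sp.) spread on YPG (0.3% yeast extract, 0.5% peptone, 1% glucose) or PDA agar. Compound applied on filter-paper discs at the stated amount; 28 °C, 24 h. Read-out is inhibition zone diameter. Controls: 50% v/v DMSO vehicle, cycloheximide, amphotericin B.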

Candida albicans [2] = assay: Antifungal activity against Candida albicans 2 after 24 hrs by disc diffusion method; format: functional
Summary of the method: (§2)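 Disc diffusion on Candida albicans strains 1 and 2 (yeast suspension), Fusarium oxysporum strains 1 and 2 and Mucor sp. (mycelial suspension), spread on YPG or PDA agar. Compound at graded amounts per filter-paper disc, 28 °C for 24 h. MIC taken as the lowest amount giving a 2 mm inhibition zone. Controls: 50% v/v DMSO vehicle, cycloheximide, amphotericin B.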

Benjaminiella poitrasii [3] = assay: Inhibition of Benjaminiella poitrasii chitin synthase at 4 ug/mL
Summary of the method: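 Chitin synthase from Benjaminiella poitrasii measured with and without compound at 4 µg/ml, using a non-radioactive chitin synthase assay. Nikkomycin Z used as reference.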

Candida albicans [4] = assay: Antifungal activity against Candida albicans 1 after 24 hrs by disc diffusion method; format: functional; summary of the method: as §2
Candida albicans [5] = assay: Antifungal activity against Candida albicans 2 at 40 ug/disc after 24 hrs by disc diffusion method; format: functional; conditions: for zone of inhibition at 40 µg/disc: read-out: IZ; summary of the method: as §1
Fusarium oxysporum [6] = assay: Antifungal activity against Fusarium oxysporum 2 at 40 ug/disc after 24 hrs by disc diffusion method; format: functional; conditions: for zone of inhibition at 40 µg/disc: read-out: IZ; summary of the method: as §1
Fusarium oxysporum [7] = assay: Antifungal activity against Fusarium oxysporum 1 after 24 hrs by disc diffusion method; format: functional; summary of the method: as §2
Candida albicans [8] = assay: Antifungal activity against Candida albicans 1 at 60 ug/disc after 24 hrs by disc diffusion method; format: functional; conditions: for zone of inhibition at 60 µg/disc: read-out: IZ; summary of the method: as §1
Fusarium oxysporum [9] = assay: Antifungal activity against Fusarium oxysporum 2 after 24 hrs by disc diffusion method; format: functional; summary of the method: as §2
Candida albicans [10] = assay: Antifungal activity against Candida albicans 1 at 40 ug/disc after 24 hrs by disc diffusion method; format: functional; conditions: for zone of inhibition at 40 µg/disc: read-out: IZ; summary of the method: as §1
Benjaminiella poitrasii [11] = assay: Inhibition of yeast hypha transition at 20 ug/mL after 4 hrs
Mucor [12] = assay: Antifungal activity against Mucor at 100 ug/disc after 24 hrs by disc diffusion method; format: functional; summary of the method: as §1
Fusarium oxysporum [13] = assay: Antifungal activity against Fusarium oxysporum 2 at 100 ug/disc after 24 hrs by disc diffusion method; format: functional; conditions: read-out: IZ; summary of the method: as §1
Candida albicans [14] = assay: Antifungal activity against Candida albicans 2 at 100 ug/disc after 24 hrs by disc diffusion method; format: functional; conditions: read-out: IZ; summary of the method: as §1
Mucor [15] = assay: Antifungal activity against Mucor at 60 ug/disc after 24 hrs by disc diffusion method; format: functional; summary of the method: as §1
Mucor [16] = assay: Antifungal activity against Mucor at 40 ug/disc after 24 hrs by disc diffusion method; format: functional; summary of the method: as §1
Fusarium oxysporum [17] = assay: Antifungal activity against Fusarium oxysporum 1 at 60 ug/disc after 24 hrs by disc diffusion method; format: functional; conditions: for zone of inhibition at 60 µg/disc: read-out: IZ; summary of the method: as §1
Candida albicans [18] = assay: Antifungal activity against Candida albicans 1 at 100 ug/disc after 24 hrs by disc diffusion method; format: functional; conditions: read-out: IZ; summary of the method: as §1
Fusarium oxysporum [19] = assay: Antifungal activity against Fusarium oxysporum 2 at 60 ug/disc after 24 hrs by disc diffusion method; format: functional; conditions: for zone of inhibition at 60 µg/disc: read-out: IZ; summary of the method: as §1
Fusarium oxysporum [20] = assay: Antifungal activity against Fusarium oxysporum 1 at 100 ug/disc after 24 hrs by disc diffusion method; format: functional; conditions: read-out: IZ; summary of the method: as §1
Candida albicans [21] = assay: Antifungal activity against Candida albicans 2 at 60 ug/disc after 24 hrs by disc diffusion method; format: functional; conditions: for zone of inhibition at 60 µg/disc: read-out: IZ; summary of the method: as §1

Compound | MIC (Candida albicans [2]) | inhibition (Benjaminiella poitrasii [3]) | MIC (Candida albicans [4]) | zone of inhibition at 40 µg/disc (Fusarium oxysporum [6]) | MIC (Fusarium oxysporum [7]) | zone of inhibition at 60 µg/disc (Candida albicans [8]) | MIC (Fusarium oxysporum [9]) | inhibition at 20 µg/mL (Benjaminiella poitrasii [11]) | Activity (Mucor [12]) | zone of inhibition at 100 µg/disc (Fusarium oxysporum [13]) | zone of inhibition at 100 µg/disc (Candida albicans [14]) | Activity (Mucor [15]) | Activity (Mucor [16]) | zone of inhibition at 60 µg/disc (Fusarium oxysporum [17]) | zone of inhibition at 100 µg/disc (Candida albicans [18]) | zone of inhibition at 60 µg/disc (Fusarium oxysporum [19]) | zone of inhibition at 100 µg/disc (Fusarium oxysporum [20]) | zone of inhibition at 60 µg/disc (Candida albicans [21]) | Activity (Fusarium oxysporum [1]) | Activity (Candida albicans [5]) | further results
N#Cc1c(N)nc2c(c1-c1cccc(N3C(=O)C=CC3=O)c1)C(=O)CCC2 | 40 µg/disc | 91% | 40 µg/disc | 3 mm | 40 µg/disc | 5 mm | 40 µg/disc | 95% | inactive | 7 mm | 7 mm | inactive | inactive | 3 mm | 7 mm | 3 mm | 7 mm | 5 mm |  |  | zone of inhibition at 40 µg/disc (Fusarium oxysporum [1]): 3 mm; zone of inhibition at 40 µg/disc (Candida albicans [5]): 3 mm; zone of inhibition at 40 µg/disc (Candida albicans [10]): 3 mm
N#Cc1c(N)nc2c(c1-c1cccc(NC(=O)Nc3cccc(-c4c(C#N)c(N)nc5c4C(=O)CCC5)c3)c1)C(=O)CCC2 | 40 µg/disc | 91% | 40 µg/disc |  | 60 µg/disc | 3 mm | 60 µg/disc | 95% | inactive | 6 mm | 7 mm | inactive | inactive | 2 mm | 7 mm | 2 mm | 6 mm | 3 mm | inactive |  | zone of inhibition at 40 µg/disc (Candida albicans [5]): 3 mm; Activity (Fusarium oxysporum [6]): inactive; zone of inhibition at 40 µg/disc (Candida albicans [10]): 3 mm
Cc1ccc(-c2c(C(N)=O)c(N)nc3c2C(=O)CCC3)cc1 | 60 µg/disc | 66% | 60 µg/disc |  | 100 µg/disc | 2 mm | 100 µg/disc | 95% | inactive | 4 mm | 4 mm | inactive | inactive |  | 4 mm | 2 mm | 4 mm | 2 mm | inactive | inactive | Activity (Fusarium oxysporum [6]): inactive; Activity (Candida albicans [10]): inactive; Activity (Fusarium oxysporum [17]): inactive
CC(=O)Nc1nc2c(c(-c3ccc(C)cc3)c1C#N)C(=O)CCC2 | 60 µg/disc | 66% | 60 µg/disc |  | 60 µg/disc | 3 mm | 60 µg/disc | 90% | inactive | 5 mm | 7 mm | inactive | inactive | 3 mm | 7 mm | 3 mm | 5 mm | 3 mm | inactive | inactive | Activity (Fusarium oxysporum [6]): inactive; Activity (Candida albicans [10]): inactive
COc1cc(-c2c(C#N)c(N)nc3c2C(=O)CCC3)cc(OC)c1OC | 100 µg/disc | 81% | 100 µg/disc | 2 mm | 20 µg/disc |  | 20 µg/disc | 95% | inactive | 4 mm | 7 mm | inactive | inactive | 2 mm | 7 mm | 2 mm | 4 mm |  |  | inactive | zone of inhibition at 40 µg/disc (Fusarium oxysporum [1]): 2 mm; Activity (Candida albicans [8]): inactive; Activity (Candida albicans [10]): inactive; Activity (Candida albicans [21]): inactive
N#Cc1c(N)nc2c(c1-c1ccc([N+](=O)[O-])cc1)C(=O)CCC2 | 60 µg/disc | 61% | 60 µg/disc |  | 60 µg/disc | 3 mm | 60 µg/disc | 95% | inactive | 3 mm | 5 mm | inactive | inactive | 2 mm | 5 mm | 2 mm | 3 mm | 3 mm | inactive | inactive | Activity (Fusarium oxysporum [6]): inactive; Activity (Candida albicans [10]): inactive
N#Cc1c(N)nc2c(c1-c1cccc(NC(=O)CCN3CCOCC3)c1)C(=O)CCC2 | 40 µg/disc | 61% | 40 µg/disc | 2 mm | 40 µg/disc | 2 mm | 40 µg/disc | 95% | inactive | 5 mm | 7 mm | inactive | inactive | 3 mm | 7 mm | 3 mm | 5 mm | 2 mm |  |  | zone of inhibition at 40 µg/disc (Fusarium oxysporum [1]): 2 mm; zone of inhibition at 40 µg/disc (Candida albicans [5]): 2 mm; zone of inhibition at 40 µg/disc (Candida albicans [10]): 2 mm
C[C@@H]1C[C@@H]([C@H](O)CC2CC(=O)NC(=O)C2)C(=O)[C@@H](C)C1 [CYCLOHEXIMIDE] | 40 µg/disc |  | 40 µg/disc | 3 mm | 20 µg/disc | 4 mm | 20 µg/disc |  | inactive | 7 mm | 7 mm | inactive | inactive | 5 mm | 7 mm | 5 mm | 7 mm | 4 mm |  |  | zone of inhibition at 40 µg/disc (Fusarium oxysporum [1]): 3 mm; zone of inhibition at 40 µg/disc (Candida albicans [5]): 2 mm; zone of inhibition at 40 µg/disc (Candida albicans [10]): 2 mm
COc1ccc(-c2c(C#N)c(N)nc3c2C(=O)CCC3)cc1 | 60 µg/disc | 81% | 60 µg/disc | 3 mm | 100 µg/disc | 3 mm | 100 µg/disc | 95% | inactive | 6 mm | 4 mm | inactive | inactive |  | 4 mm |  | 6 mm | 3 mm | inactive | inactive | Activity (Candida albicans [10]): inactive; Activity (Fusarium oxysporum [17]): inactive; Activity (Fusarium oxysporum [19]): inactive
N#Cc1c(N)nc2c(c1-c1ccccc1)C(=O)CCC2 | 60 µg/disc | 66% | 60 µg/disc | 3 mm | 60 µg/disc | 2 mm | 60 µg/disc | 90% | inactive | 6 mm | 6 mm | inactive | inactive | 3 mm | 6 mm | 3 mm | 6 mm | 2 mm | inactive | inactive | Activity (Candida albicans [10]): inactive
COc1ccc(NC(=O)Nc2cccc(-c3c(C#N)c(N)nc4c3C(=O)CCC4)c2)cc1 | 40 µg/disc | 71% | 40 µg/disc |  | 100 µg/disc | 3 mm | 100 µg/disc | 95% | inactive | 2 mm | 6 mm | inactive | inactive |  | 6 mm |  | 2 mm | 3 mm | inactive |  | zone of inhibition at 40 µg/disc (Candida albicans [5]): 2 mm; Activity (Fusarium oxysporum [6]): inactive; zone of inhibition at 40 µg/disc (Candida albicans [10]): 2 mm; Activity (Fusarium oxysporum [17]): inactive; Activity (Fusarium oxysporum [19]): inactive
